# Columns and labels:
# [1] = target: Melanin-concentrating hormone receptor 1 (Rattus norvegicus, UniProt P97639); assay: Displacement of [125I]-MCH (4 to 19 residues) from rat MCHR1 expressed in CHO cell membranes after 1 hr by liquid scintillation counting analysis
# Outline: (§1)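 Membranes from MCHR1-expressing CHO cells, homogenized in NaHCO3/EDTA with protease inhibitors, 100000g pellet held at 2 mg/mL protein in 20 mM Tris-HCl pH 7.5, 5 mM EDTA, protease inhibitors.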
# [2] = target: T1, Melanin-concentrating hormone receptor 1 (Homo sapiens, UniProt Q99705); assay: Displacement of [125I]-MCH (4 to19 residues) from human MCHR1 expressed in CHO cell membranes after 1 hr by liquid scintillation counting analysis; outline: as §1
# T1 sequence (Q99705 whole entry, the tested form may be a part): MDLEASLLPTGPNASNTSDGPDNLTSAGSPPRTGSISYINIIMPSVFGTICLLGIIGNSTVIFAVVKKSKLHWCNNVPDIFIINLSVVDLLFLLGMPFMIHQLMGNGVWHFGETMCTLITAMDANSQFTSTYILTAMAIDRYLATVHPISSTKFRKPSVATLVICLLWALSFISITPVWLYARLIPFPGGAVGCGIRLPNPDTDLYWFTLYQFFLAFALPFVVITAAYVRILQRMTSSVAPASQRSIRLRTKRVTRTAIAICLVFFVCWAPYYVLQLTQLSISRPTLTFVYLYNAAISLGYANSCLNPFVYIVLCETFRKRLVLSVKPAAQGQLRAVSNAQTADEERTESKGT
# [3] = Lipophilicity, log D of the compound at pH 7.4; type: physicochemical; conditions: buffer
# Outline: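 Chromatographic HPLC method with UV detection, estimating octanol/buffer partition at pH 7.4.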
# [4] = target: T1, Melanin-concentrating hormone receptor 1; type: functional, cell-based, CHO
# Rattus norvegicus [5] = assay: Antiobesity activity in diet-induced obese F344/jcl rat assessed as reduction in body weight at 1 mg/kg, po qd administered through repeated dosing for 2 weeks measured during 2 weeks of dosing relative to vehicle-treated control; type: functional; set-up: scale not given: the % may be the effect or the level left
# Outline: (§2)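 Male DIO F344/Jcl rats (45 weeks old) on high-fat diet since 5 weeks of age, singly housed, habituated to oral dosing with tap water, grouped by day−1 food intake and body weight. Once-daily oral dosing in 0.5% methylcellulose at 2 mL/kg for 2 weeks, 1−3 h before dark onset, 6 rats/group. Food intake measured every 2 or 3 days; body weight change as % of initial.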
# Rattus norvegicus [6] = assay: Anorectic activity in diet-induced obese F344/jcl rat assessed as inhibition of cumulative food intake at 1 mg/kg, po qd administered through repeated dosing for 2 weeks measured during 2 weeks of dosing relative to vehicle-treated control; type: functional; conditions: 336 h; outline: as §2
# Sequence of Melanin-concentrating hormone receptor 1 (Rattus norvegicus, UniProt P97639) (P97639 whole entry, the tested form may be a part): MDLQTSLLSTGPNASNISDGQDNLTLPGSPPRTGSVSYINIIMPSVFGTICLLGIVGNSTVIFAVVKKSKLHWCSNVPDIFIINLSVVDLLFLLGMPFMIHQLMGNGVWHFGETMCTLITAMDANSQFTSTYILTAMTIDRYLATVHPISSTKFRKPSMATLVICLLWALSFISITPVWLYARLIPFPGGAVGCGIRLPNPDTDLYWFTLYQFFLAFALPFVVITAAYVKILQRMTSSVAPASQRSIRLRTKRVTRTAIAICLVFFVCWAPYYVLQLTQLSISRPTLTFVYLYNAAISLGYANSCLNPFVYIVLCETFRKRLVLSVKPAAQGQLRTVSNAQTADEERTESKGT
smiles,measurement,setting,value
Cc1cn(-c2ccc3nc(C4CC4)c(C)n3c2)c(=O)cc1OCc1ccc(Cl)cc1,IC50,[1],150 nM
same,IC50,[2],210 nM
Cc1c(C2CC2)nc2ccc(-n3ncc(OCc4ccc(Cl)cc4)cc3=O)cn12,IC50,[1],110 nM
same,logD,[3],3.7
same,IC50,[2],92 nM
Cc1c(C2CC2)nc2ccc(-n3ccc(OCc4ccc(F)cc4)cc3=O)cn12,IC50,[1],28 nM
same,IC50,[2],47 nM
Cc1c(C2CC2)nc2ccc(-n3ccc(OCc4ccccn4)cc3=O)cn12,IC50,[1],150 nM
same,IC50,[2],240 nM
Cc1c(C2CC2)nc2ccc(-n3ccc(Oc4ccc(OC(F)(F)F)cc4)cc3=O)cn12,IC50,[1],950 nM
same,IC50,[2],> 1000 nM
Cc1c(C#N)nc2ccc(-n3ccc(OCc4ccc(F)cc4)cc3=O)cn12,IC50,[1],> 1000 nM
same,IC50,[2],> 1000 nM
Cc1nc2ccc(-n3ccc(OCc4ccccc4)cc3=O)cn2c1C,IC50,[1],80 nM
same,IC50,[2],78 nM
Cc1c(C2CC2)nc2ccc(-n3ccc(OCc4ccc(Cl)cc4)nc3=O)cn12,IC50,[1],30 nM
same,logD,[3],2.8
same,IC50,[4],140 nM
same,IC50,[2],37 nM
Cc1c(C2CC2)nc2ccc(-n3ccc(OCc4ccc(Br)cc4)cc3=O)cn12,IC50,[1],9.3 nM
same,IC50,[2],12 nM
Cc1c(C2CC2)nc2ccc(-n3cccc(OCc4ccc(Cl)cc4)c3=O)cn12,IC50,[1],650 nM
same,IC50,[2],990 nM
CC(=O)c1nc2ccc(-n3ccc(OCc4ccc(F)cc4)cc3=O)cn2c1C,IC50,[1],> 1000 nM
same,IC50,[2],> 1000 nM
Cc1c(C(=O)C2CC2)nc2ccc(-n3ccc(OCc4ccc(F)cc4)cc3=O)cn12,IC50,[1],> 1000 nM
same,IC50,[2],> 1000 nM
Cc1c(C2CC2)cc2ccc(NC(=O)COc3ccc(OC(F)(F)F)cc3)cn12,IC50,[1],> 1000 nM
same,IC50,[2],> 1000 nM
Cc1c(C2CC2)nc2ccc(-n3ccc(OCc4ccc(C(C)C)cc4)cc3=O)cn12,IC50,[1],240 nM
same,IC50,[2],410 nM
CC(C)CC(N(C)C)C1(c2ccc(Cl)cc2)CCC1 (stereo unspecified) [SIBUTRAMINE],Activity,Rattus norvegicus [5],3.4%
same,inhibition in vivo at 1 mg/kg,Rattus norvegicus [6],21.5%
Cc1c(C2CC2)nc2ccc(NC(=O)COc3ccc(OC(F)(F)F)cc3)cn12,IC50,[1],6.3 nM
same,IC50,[2],3 nM
Cc1c(C2CC2)nc2ccc(-n3ccc(OCc4csc(C(F)(F)F)c4)cc3=O)cn12,IC50,[1],15 nM
same,IC50,[2],17 nM
Cc1c(C(=O)N(C)C)nc2ccc(-n3ccc(OCc4ccc(F)cc4)cc3=O)cn12,IC50,[1],> 1000 nM
same,IC50,[2],> 1000 nM
Cc1c(C2CC2)nc2ccc(-n3ccc(OCc4cncnc4)cc3=O)cn12,IC50,[1],> 1000 nM
same,IC50,[2],> 1000 nM
